Here are results for 4 molecules from ChEMBL document CHEMBL1124161, “4-Hydroxy-3-quinolinecarboxamides with antiarthritic and analgesic activities” (J Med Chem, 1988).

The test system of test [1] is Rattus norvegicus. Briefly: Ulcerogenic effect against intestinal ulcer in rats after oral administration of 500 mg/kg; IA=Inactive. The class given is functional, organism-based. Also noted: dose 500 mg/kg. In short, it runs like this: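 Nonfasted male rats (150–180 g) killed 24 h after oral dosing; intestinal ulcers scored and ulceration index computed from mean ulcer degree times fraction of rats with ulcers ×100; ED100 (index 100) determined graphically.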

Test [2] has as its target T1, Polyunsaturated fatty acid 5-lipoxygenase (Rattus norvegicus, UniProt P12527).
T1 sequence (P12527 whole entry): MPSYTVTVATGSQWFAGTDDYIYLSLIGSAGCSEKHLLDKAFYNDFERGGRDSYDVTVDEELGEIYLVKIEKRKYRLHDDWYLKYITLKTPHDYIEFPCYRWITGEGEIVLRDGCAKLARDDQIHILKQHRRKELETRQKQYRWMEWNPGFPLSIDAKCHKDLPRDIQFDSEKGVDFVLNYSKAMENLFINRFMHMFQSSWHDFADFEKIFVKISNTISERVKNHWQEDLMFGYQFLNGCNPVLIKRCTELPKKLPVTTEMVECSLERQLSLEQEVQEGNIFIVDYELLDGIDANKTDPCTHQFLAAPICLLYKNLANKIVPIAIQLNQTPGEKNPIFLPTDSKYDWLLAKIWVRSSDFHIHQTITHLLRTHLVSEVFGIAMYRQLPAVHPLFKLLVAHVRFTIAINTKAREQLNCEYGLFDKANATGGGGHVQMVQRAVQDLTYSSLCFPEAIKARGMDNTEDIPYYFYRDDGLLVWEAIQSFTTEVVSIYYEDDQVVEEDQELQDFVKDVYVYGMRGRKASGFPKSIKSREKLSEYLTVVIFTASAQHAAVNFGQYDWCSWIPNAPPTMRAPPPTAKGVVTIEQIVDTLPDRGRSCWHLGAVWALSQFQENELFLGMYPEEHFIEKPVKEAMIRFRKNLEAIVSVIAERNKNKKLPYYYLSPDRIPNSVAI
The experiment in a line: Inhibition of 5-lipoxygenase from rat peritoneal neutrophils in vitro.

The subject of test [3] is Mus musculus. Briefly: Analgesic activity against acetic acid induced writhing test in mouse after peroral administration. Format: functional. On the technique in general: An intraperitoneal irritant provokes the stretching counted in writhing tests.
The test system of test [4] is Mus musculus. The experiment in a line: Analgesic activity against acetic acid induced writhing test in mouse after peroral administration; range is (3.2-7.9). The note with it: po. Format: functional.
The next test deals with T2, Cyclooxygenase (Bos taurus, UniProt O62664+O62698).
T2 sequence (O62664 whole entry): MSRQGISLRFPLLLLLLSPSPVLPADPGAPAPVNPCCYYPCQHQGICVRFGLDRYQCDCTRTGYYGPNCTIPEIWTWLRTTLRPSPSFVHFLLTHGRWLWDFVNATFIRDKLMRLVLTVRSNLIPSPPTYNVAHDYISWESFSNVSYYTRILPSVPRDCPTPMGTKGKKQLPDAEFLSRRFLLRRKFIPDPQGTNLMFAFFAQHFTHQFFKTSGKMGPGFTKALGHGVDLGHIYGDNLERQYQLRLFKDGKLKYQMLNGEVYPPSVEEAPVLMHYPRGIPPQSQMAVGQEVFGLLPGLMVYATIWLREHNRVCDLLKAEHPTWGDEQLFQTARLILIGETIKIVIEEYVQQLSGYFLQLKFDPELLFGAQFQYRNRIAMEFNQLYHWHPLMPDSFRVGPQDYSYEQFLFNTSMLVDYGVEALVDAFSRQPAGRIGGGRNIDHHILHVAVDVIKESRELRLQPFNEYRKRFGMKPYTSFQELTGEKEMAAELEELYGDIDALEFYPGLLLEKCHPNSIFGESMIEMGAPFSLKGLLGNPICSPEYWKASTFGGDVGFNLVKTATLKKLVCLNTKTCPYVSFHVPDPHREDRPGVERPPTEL
T2 sequence (O62698 whole entry): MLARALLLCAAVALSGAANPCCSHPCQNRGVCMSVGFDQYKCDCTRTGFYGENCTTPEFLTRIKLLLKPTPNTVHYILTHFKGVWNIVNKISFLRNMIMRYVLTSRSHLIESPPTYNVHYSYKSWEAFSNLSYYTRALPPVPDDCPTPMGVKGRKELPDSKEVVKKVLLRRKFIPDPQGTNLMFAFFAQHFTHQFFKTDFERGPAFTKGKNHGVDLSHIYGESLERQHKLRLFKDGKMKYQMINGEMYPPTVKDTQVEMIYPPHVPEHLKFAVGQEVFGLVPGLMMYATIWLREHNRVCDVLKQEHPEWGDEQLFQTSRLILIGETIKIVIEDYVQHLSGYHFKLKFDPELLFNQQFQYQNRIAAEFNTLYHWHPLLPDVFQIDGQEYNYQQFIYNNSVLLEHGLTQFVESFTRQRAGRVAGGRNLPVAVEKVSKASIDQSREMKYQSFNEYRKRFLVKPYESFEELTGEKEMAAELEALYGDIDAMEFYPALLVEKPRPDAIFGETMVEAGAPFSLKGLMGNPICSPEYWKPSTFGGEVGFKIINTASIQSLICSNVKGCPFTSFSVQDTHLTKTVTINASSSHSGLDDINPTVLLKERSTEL
Briefly: Inhibition of bovine Prostaglandin G/H synthase in seminal vesicle microsomes in vitro.

Test [5] relates to Rattus norvegicus. Briefly: (§1) Ulcerogenic effect against gastric ulcer in rat after oral administration. The class given is functional, Stomach. In short, it runs like this: (§2)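 Groups of eight female rats (120–150 g), fasted 24 h, dosed orally; killed 7 h later and stomachs scored. Ulceration index = (mean ulcer degree × rats with ulcers / number of rats) × 100, ulcers being scores above 0.5. ED100 (index 100, max 300) read graphically.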

The subject of test [6] is Rattus norvegicus. The experiment in a line: Antiinflammatory activity against carrageenan-induced foot edema in rat after peroral administration calculated from 4 doses. The class given is functional. To be noted: po. In short, it runs like this: (§3)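 Groups of eight male Sprague-Dawley rats (150–180 g) dosed orally at the time of subplantar injection of 0.5 mg carrageenin. Paw volume difference measured before and 5 h after injection. Expressed as ED40, estimated graphically or by Litchfield–Wilcoxon probit analysis.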

For test [7], the system named is Rattus norvegicus. The experiment in a line: Anti-arthritis activity against adjuvant-induced arthritis in rats after peroral administration. The class given is functional. To be noted: Rattus norvegicus, po; read-out: ED50. In short, it runs like this:
(§4)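 Groups of five male Lewis rats, 40–50 days old, given intraplantar injection in right hind paw of 0.6 mg Mycobacterium butyricum in 0.1 mL Bayol 55. Drug given in food from adjuvant day to day 17. Injected and noninjected hind paw volumes measured day 17 against normal controls. ED50 by least-squares curve fitting or Litchfield–Wilcoxon probit.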

The test system of test [8] is Rattus norvegicus. Briefly: Antiarthritis activity against adjuvant-induced arthritis in rats after peroral administration; range is (1.9-5.3). The class given is functional. To be noted: po. In short, it runs like this: as §4
For test [9], the system named is Mus musculus. Briefly: Analgesic activity against acetic acid induced writhing test in mouse after peroral administration (treatment was 6 hr before testing). Format: functional. To be noted: po. In short, it runs like this:
(§5)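 Groups of 10 female mice (20–22 g), fasted 7 h, dosed orally 6 h before ip injection of 0.2 mL 1% aqueous acetic acid. Stretching and writhing movements counted from minute 5 to 20 after irritant. ED50 evaluated graphically or by computerized least-squares curve fitting.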

Test [10] relates to Rattus norvegicus. The experiment in a line: Ulcerogenic effect against intestinal ulcer in rats after oral administration. Format: functional. The method in brief:
(§6)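 Nonfasted male rats (150–180 g) killed 24 h after oral dosing, and intestinal ulcers scored. Ulceration index = (mean degree × rats with ulcers / rats) × 100. ED100 (index 100) determined graphically.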

In test [11] the test system is Rattus norvegicus. Briefly: Ulcerogenic effect against gastric ulcer in rats after oral administration. Format: functional, Stomach. In short, it runs like this:
as §2

For test [12], the system named is Rattus norvegicus. The experiment in a line: Antiinflammatory activity against carrageenan-induced foot edema in rat after peroral administration. The class given is functional. The note with it: po. The method in brief: as §3
For test [13], the system named is Rattus norvegicus. Briefly: Antiinflammatory activity against carrageenan-induced foot edema in rat after peroral administration calculated from at least four doses.
Test [14] deals with Rattus norvegicus. The description is as §1. To be noted: Stomach. Format: functional. The method in brief:
as §2

In test [15] the test system is Rattus norvegicus. The experiment in a line: Antiinflammatory activity against carrageenan-induced foot edema in rat. Format: functional. In short, it runs like this:
as §3

The species entered for test [16] is Rattus norvegicus. Briefly: Antiarthritis activity against adjuvant-induced arthritis in rats. Format: functional. In short, it runs like this:
as §4

Test [17] concerns Mus musculus. The experiment in a line: Analgesic activity against acetic acid induced writhing test in mouse after peroral administration, treatment 6 hr before testing. Format: functional. The note with it: po. The method in brief:
as §5

In test [18] the test system is Rattus norvegicus. Briefly: Ulcerogenic effect after oral administration (intestinal ulcer). The class given is functional. In short, it runs like this: as §6
Test [19] has as its system Rattus norvegicus. The experiment in a line: Ulcerogenic effect after oral administration (gastric ulcer). Format: functional. The method in brief: as §2
Where [20] appears, read: Mus musculus, po, read-out: ED50.

Structures are written as SMILES. Calls of active or inactive are those of the source. No cut-off for these calls is given here.

As a reminder, the IC50 is the concentration needed to halve the response being measured. Read a high IC50 as lower potency. In general, ED50 refers to the midpoint of the dose-response relation. As for `O=C(Nc1nccs1)c1cnc2c(C(F)(F)F)cccc2c1O`, in the test with Rattus norvegicus [1], the ED100 result is “inactive”. Further, the IC50 in [2] was found to be 35000 nM; at Cyclooxygenase, 2800 nM. The ED50 in the test with Mus musculus [3] (setting [20]) and with Mus musculus [4] was 5 mg/kg in each case. In the test with Rattus norvegicus [5], the ED100 is over 500 mg/kg. For the same molecule, the ED40 with Rattus norvegicus [6] was over 100 mg/kg.
In the case of `CC[C@H](N)c1nc2c(C(F)(F)F)cccc2c(O)c1C(=O)Nc1nccs1`, the ED50 is 5 mg/kg in the test with Rattus norvegicus [7], 3.1 mg/kg in the test with Rattus norvegicus [8], 35 mg/kg in the test on Mus musculus [3] (setting [20]) and 30 mg/kg in the test on Mus musculus [9]. The IC50 in test [2] stood at 18000 nM; against Cyclooxygenase, 1400 nM. In addition, the ED100 was over 100 mg/kg in the test with Rattus norvegicus [10] and 80 mg/kg with Rattus norvegicus [11]. In the test on Rattus norvegicus [12], this molecule registered an ED40 of 10 mg/kg.
`O=C(Nc1nccs1)c1c(C(F)(F)F)nc2c(C(F)(F)F)cccc2c1O`: the results for the ED50 in the test on Rattus norvegicus [7], with Mus musculus [3] and in the test with Mus musculus [3] (setting [20]) were 3.8 mg/kg, 0.5 mg/kg and 0.5 mg/kg, respectively. Besides, in the test on Rattus norvegicus [13], the ED40 is 3.5 mg/kg. Moreover, the IC50 amounted to 3000 nM in [2] and 400 nM against Cyclooxygenase. In the test with Rattus norvegicus [14], the ED100 is 15 mg/kg.
`CCC(=O)N[C@@H](CC)c1nc2c(C(F)(F)F)cccc2c(O)c1C(=O)Nc1nccs1`: the ED50 was found to be 3 mg/kg in the test on Rattus norvegicus [7], 3.5 mg/kg in the test listed under Rattus norvegicus [16], 20 mg/kg with Mus musculus [3] (setting [20]) and 4 mg/kg with Mus musculus [17]. Also, the ED40 in the test with Rattus norvegicus [15] was over 100 mg/kg. Also, the IC50 is 2000 nM in [2] and 400 nM at Cyclooxygenase. In addition, the ED100 is over 100 mg/kg in the test on Rattus norvegicus [18] and over 300 mg/kg in the test on Rattus norvegicus [19].
